Experimental data taken from ChEMBL document CHEMBL4014268, “Phenolic Compounds from the Lichen Lobaria orientalis” (J Nat Prod, 2017).
Activity calls are given as the source filed them.

Assays:
Type in all cases: functional, cell-based
[1] = system: HeLa; assay: Cytotoxicity against human HeLa cells at 100 ug/ml by SRB assay
Method in brief: (§1)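 Single-concentration screen at 100 μg/mL against four human cancer lines: HepG2 (liver hepatocellular carcinoma), MCF-7 (breast), NCI-H460 (lung) and HeLa (epithelial carcinoma). Cell viability was read by sulforhodamine B staining, with camptothecin as the positive control.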

[2] = system: MCF7; assay: Cytotoxicity against human MCF7 cells at 100 ug/ml by SRB assay; method in brief: as §1
[3] = system: NCI-H460; assay: Cytotoxicity against human NCI-H460 cells at 100 ug/ml by SRB assay; method in brief: as §1
[4] = system: HepG2; assay: Cytotoxicity against human HepG2 cells at 100 ug/ml by SRB assay; method in brief: as §1

Measured: Activity

Cc1cc(O)cc(OC(=O)c2c(C)cc(O)cc2O)c1
inactive: all assays above

Cc1cc(O)cc(O)c1C(=O)Oc1cc(O)cc(C)c1C(=O)O
inactive: all assays above

COC(=O)c1c(C)cc(OC)c(CO)c1Oc1c(O)c(C)c(O)c2c1[C@@H](OC)OC2=O
inactive: all assays above

COc1cc(C)c2c3c1CO[C@H]1OC(=O)c4c(O)c(C)c(c(c41)O3)OC2=O
inactive: all assays above

COC(=O)c1c(C)cc(OC)c(/C=C/C(C)=O)c1Oc1c(O)c(C)c(O)c2c1[C@@H](OC)OC2=O
inactive: all assays above

COC(=O)/C=C/c1c(OC)cc(C)c(C(=O)OC)c1Oc1c(O)c(C)c(O)c2c1[C@@H](OC)OC2=O
inactive: all assays above

COc1cc(C)c2c(c1C=O)Oc1c(c(C)c(O)c3c1[C@@H](OC)OC3=O)OC2=O
inactive: all assays above
